# Compounds with a hit are over-represented: about 2.7% of the library has one in this group of screens.
# ARFGAP1 inhibitor: inhibits rat ARF GTPase activating protein 1. Arfgap1-stimulated ARF1 GTP hydrolysis, GDP FP detection. inhibition, % at 16.5 µM. 0.26% of 360,000 active. AID 651572;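 active = inhibition above a per-plate limit, mean inhibition of low control wells plus 3 SD, cut at about 25% in these data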;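 also: 0% = DMSO wells with enzyme and 100% = wells lacking Arfgap1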
#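 System: truncated rat Arfgap1 GAP domain / Medium: HEPES-based buffer, pH 7.5 / Also added: N-terminally truncated human ARF1-GTP substrate / Incubation: enzyme reaction 120 min at 25 °C after 20 min preincubation / Measured by: FP of antibody-bound GDP Alexa 633 tracer, ex 620/em 688 nm / Replicates: singlicate, each compound tested once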
# MsrA inh: bovine MsrA inhibition; 0.75% of 360,000 active; inhibition, % at 15.5 µM; purified bovine MsrA, absorbance read-out;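 also: 0% = vehicle wells with enzyme and 100% = reference inhibitor wells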
# MsrA act: activates bovine MsrA enzyme; purified bovine MsrA, absorbance read-out; activation, % at 10.6 µM; 0.3% of 360,000 active; in the data active = activation above about 7.5%;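 also: 0% = vehicle and 100% = reference activator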
# NR1D1 modulator: Rev-erb alpha (human) modulation; Rev-erbα–FITC-DNA binding, fluorescence polarization, 90 min; activity, % at 10 µM; 0.79% of 370,000 active; P20393;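 active = activity above about 14%, limit read from the data; passing the limit was not always enough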;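 also: 0% = DMSO wells with 35 nM protein and 100% = DMSO wells with 750 nM protein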
# Target sequence (P20393 whole entry, looked up): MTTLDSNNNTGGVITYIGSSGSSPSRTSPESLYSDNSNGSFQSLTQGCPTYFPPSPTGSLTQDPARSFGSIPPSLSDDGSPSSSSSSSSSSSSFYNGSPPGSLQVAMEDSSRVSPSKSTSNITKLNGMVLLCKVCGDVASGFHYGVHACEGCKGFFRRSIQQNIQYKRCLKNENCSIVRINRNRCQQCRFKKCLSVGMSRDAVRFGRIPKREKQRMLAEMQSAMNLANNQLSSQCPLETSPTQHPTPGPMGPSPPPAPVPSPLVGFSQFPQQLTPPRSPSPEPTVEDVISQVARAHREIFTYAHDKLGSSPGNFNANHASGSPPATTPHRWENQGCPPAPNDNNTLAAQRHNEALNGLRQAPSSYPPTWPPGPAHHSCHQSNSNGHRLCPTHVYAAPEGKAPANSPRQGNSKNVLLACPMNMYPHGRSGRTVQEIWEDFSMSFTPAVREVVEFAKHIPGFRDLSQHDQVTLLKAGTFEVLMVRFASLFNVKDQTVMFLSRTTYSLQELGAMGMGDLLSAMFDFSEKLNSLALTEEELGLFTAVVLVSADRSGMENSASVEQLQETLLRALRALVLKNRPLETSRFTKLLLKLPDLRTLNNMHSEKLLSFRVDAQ
# sPLA2-III inh: Inhibits HGIII-sPLA2 liposome hydrolysis, primary screen; Q9NZ20; QFRET BODIPY PC-A2 liposome hydrolysis, fluorescence; inhibition, % at 12.2 µM; 0.56% of 370,000 active;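 active = inhibition above mean plus 3 SD of compounds lying within the high and low control bounds, cut at about 19% in these data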;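 also: 0% = median of test compound wells and 100% = no enzyme DMSO wells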
# ASAP1 GAP inh: ASAP1 ArfGAP inhibition. Q9ULH1. ASAP1-stimulated ARF1 GTP hydrolysis, GDP FP detection. inhibition, % at 16.5 µM. 0.19% of 360,000 active; in the data active = inhibition above about 25%;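 also: 0% = vehicle with enzyme and substrate and 100% = no enzyme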
# MsrA conf: confirmation of bovine MsrA inhibitors | inhibition, % at 15.5 µM | AID 651822 | shares compounds with MsrA inh | 41% of 2,300 active | purified bovine MsrA, absorbance read-out;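 also: coupled to thioredoxin reductase with NADPH and selenocystamine and DMSO as substrate; 0% = vehicle only and 100% = full effect of reference inhibitor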
# * marks the source's active call; other numbers are inactive results; x = not tested or not shown. Rule as the data show it, unless noted: active = inhibition above about 4.5%; inactive = the rest.
SMILES,ARFGAP1 inhibitor,MsrA inh,MsrA act,NR1D1 modulator,sPLA2-III inh,ASAP1 GAP inh,MsrA conf
O=C(O)c1ccc2c(=O)n3c(nc2c1)/C(=C/c1ccc(F)cc1)CC3,9.4,5.5*,-1.6,-2.4,9.3,-22.1,4.4
O=S(=O)(Nc1nc2ccccc2nc1OCC(F)(F)F)c1cccs1,5.6,4.9*,-1.8,-3.7,-16.0,2.1,0.7
Cc1ccc2oc(=O)c3cnn(CC(=O)N(CCC(C)C)Cc4ccco4)c3c2c1,-8.1,0.1,2.3,-2.4,2.3,-0.5,x
CC(C)C[C@H]1COc2cc(Br)ccc2S(=O)(=O)N1Cc1cn(Cc2ccc(F)cc2)nn1,x,x,x,4.3,0.8,x,x
O=C(NNC1=NC2(CCCC2)Cc2ccccc21)c1ccncc1,3.1,4.7*,-5.0,8.0,9.5,-0.2,0.8
O=C(Nc1ccc(F)cc1)/C(=C1/CCCCCN1)[N+](=O)[O-],9.9,6.4*,2.7,3.7,2.7,-4.8,3.3
CN(C)c1ccc(/C=C(/NC(=O)c2ccccc2)C(=O)N2CCCC2)cc1,1.5,5.4*,-3.8,4.3,15.1,2.8,3.1
COC(=O)[C@]12C[C@H](CC(=O)N3CCC(c4ccccc4)CC3)C(=O)N(Cc3ccco3)C1=C[C@H](COCc1ccccc1)O[C@@H]2C,x,x,x,-1.7,1.8,x,x
O=C(NCC1COc2ccccc2O1)c1ccc(NC(=O)c2cccc(F)c2F)cc1 (centres undefined),x,x,x,-4.2,5.7,x,x
COc1ccc(C(=O)N/C(=C\c2cn(S(=O)(=O)N(C)C)c3ccccc23)C(=O)NCCN2CCOCC2)cc1OC,10.7,0.3,-1.0,5.4,-3.3,-8.9,x
O=C(Nc1ccc(C(=O)O)cc1)/C(=C\C=C\c1ccccc1)NC(=O)c1ccccc1Br,-2.9,8.7*,-11.9,-6.5,1.2,-0.5,6.4*
Cc1ccc(C(=O)C2=C(O)C(=O)N(CCCN(C)C)C23C(=O)N(C)c2ccccc23)o1 (centres undefined),6.9,5.6*,-2.0,-2.2,2.5,-9.9,6.4*
CC(=O)Nc1ccc(Nc2nc(-c3cc4ccccc4oc3=O)cs2)cc1,-5.1,0.1,-5.9,2.2,-4.7,6.9,x
Cc1c(NS(=O)(=O)c2ccc3c(c2)OCCO3)cccc1-c1nc2cccnc2s1,-2.9,-0.8,-5.0,2.1,-19.9,3.0,x
COc1cc(/C=C2\C(=O)ON=C2c2ccccc2)cc(Br)c1O,-6.7,5.5*,-8.0,-0.4,1.0,-0.7,2.4
Fc1ccccc1-c1n[nH]c(=S)n1/N=C/c1c[nH]c2ccccc12,2.1,11.4*,0.1,-2.6,-4.9,2.4,7.3*
NC(=O)Cc1nc(-c2ccc([N+](=O)[O-])cc2)cs1,6.7,5.0*,-3.7,-3.1,-0.9,0.1,0.9
COC(=O)[C@]12C[C@H](CC(=O)NCc3cccs3)C(=O)N(CCC3=CCCCC3)C1=C[C@H](C(C)C)O[C@@H]2C1CC1,x,x,x,1.3,-6.3,x,x
CN(C)c1ccc(C(=O)Nc2ccc(S(=O)(=O)NC3=NCCCCC3)cc2)cc1,7.8,5.1*,-5.8,-4.4,-6.6,-5.1,2.4
Cc1c2oc3c(C)ccc(C(=O)OC(C)C4NC(=O)C(C(C)C)N(C)C(=O)CN(C)C(=O)C5CCCN5C(=O)C(C(C)C)NC4=O)c3nc-2c(C(=O)OC(C)C2NC(=O)C(C(C)C)N(C)C(=O)CN(C)C(=O)C3CCCN3C(=O)C(C(C)C)NC2=O)c(N)c1=O (centres undefined),x,x,x,-7.9,x,x,x
N#C/C(C(=O)N1CCCCC1)=C1\Nc2ccccc2S1,-5.5,8.2*,-7.5,2.5,14.4,-1.9,5.0*
CCCCCCCCN1C(=O)[C@H](CC(=O)N2CCN(C(=O)c3ccco3)CC2)C[C@@]2(C(=O)OC)CCCCC=C12,-17.5,-1.1,-0.3,-13.8,-12.8,-11.4,x
Cc1cc2oc(=O)cc(-c3cc4ccccc4o3)c2cc1O,-12.2,6.5*,-4.5,-14.2,-3.4,-12.2,3.6
Cc1noc(/C=C/c2cccnc2)c1[N+](=O)[O-],10.4,5.3*,-10.4,5.4,2.5,12.5,2.7
COCCCNc1nc2nonc2nc1N1CCN2CCCC2C1 (centres undefined),-8.1,4.8*,-6.2,3.1,2.8,2.3,3.4
SMILES,ARFGAP1 inhibitor,MsrA inh,MsrA act,NR1D1 modulator,sPLA2-III inh,ASAP1 GAP inh,MsrA conf
COc1ccc(-n2c(O)cnc2Nc2nc(C)cc(C)n2)cc1OC,1.3,14.5*,-2.9,-7.8,6.8,9.2,6.5*
Cc1c(/C=N/Nc2ccc(F)cc2)c(O)n(C)c(=O)c1C#N,0.4,6.4*,-15.1,-3.2,-2.6,-7.8,6.7*
Cn1c(=O)[nH]c(Nc2ccccc2)c([N+](=O)[O-])c1=O,-1.8,6.4*,-7.5,-3.9,2.4,4.5,4.0
COCCCn1c(SCC(=O)c2c(N)n(C3CC3)c(=O)[nH]c2=O)nnc1-c1ccccc1Cl,8.4,-0.7,-0.4,-8.9,-1.7,4.9,x
CCn1c(COc2ccccc2)nnc1SCC(=O)Nc1ccc(Oc2ccccc2)cc1,x,x,x,1.1,-3.0,x,x
CS(=O)(=O)N[C@@H]1C[C@@H]2O[C@@H](CO)CC[C@@H]2O[C@@H]1CCc1ccc(-c2ccccc2F)cc1,x,x,x,4.5,-19.1,x,x
COc1ccc(/C=C2\SC(=O)N(CCn3cnnn3)C2=O)cc1,8.6,6.3*,-5.7,-1.1,0.8,12.2,4.5
COc1ccc(Nc2nc3cc(C)ccc3cc2C#N)cc1,-1.0,8.7*,-3.6,11.9,2.9,-6.5,6.9*
C[C@@H]1OC(C2CCCCC2)N(C)[C@H]2C[C@H]3c4cc(N5CCOCC5)ccc4CCN3C[C@@H]12 (some centres undefined),x,x,x,-1.7,4.2,x,x
NC(CCc1ccccc1)c1csc(NC(=O)Nc2cccc(C(F)(F)F)c2)n1 (centres undefined),16.1,0.1,-5.1,2.6,16.1,2.6,x
C[C@@H]1COc2cc(N3CCCCC3)ccc2S(=O)(=O)N1,6.5,-0.7,x,4.2,1.2,-11.1,x
O=C(O)Cc1ccc(N=Nc2c(O)c(C(=O)O)cc3ccccc23)cc1,-4.5,0.0,-13.0,-7.1,0.5,-7.1,x
O=C(N/N=C/c1ccc(-c2ccccc2[N+](=O)[O-])o1)c1cccnc1,4.5,7.1*,0.9,3.9,-10.6,10.4,2.9
COc1ccc(C(=O)c2ccccc2C(=O)c2ccccc2)cc1,-9.5,1.5,-3.0,2.2,10.9,2.4,x
O=C(Nc1cccc(C(=O)O)c1)/C(=C\C=C\c1ccccc1)NC(=O)c1ccccc1,-8.1,8.4*,-5.0,7.1,-8.4,-6.3,5.5*
Oc1c(Br)cc(Br)cc1/C=N/Nc1ccc(Cl)nn1,-5.0,-0.7,-3.1,-4.0,4.6,9.8,x
CC(C)c1cccc(OCC(=O)Nc2ccc(S(=O)(=O)Nc3ccccn3)cc2)c1,16.6,-0.1,-3.1,-4.9,-22.9,-7.6,x
Cc1cc2oc3ccc(NCCCN4CCOCC4)cc3c(=O)c2cc1C,5.2,-0.3,-0.4,-3.3,10.3,-15.7,x
O=C(O)c1cccc(N/N=C/c2sc(N3CCOCC3)nc2-c2ccccc2)c1,6.8,18.9*,-14.8,-7.5,-2.2,-1.5,16.9*

# High-throughput results as filed in PubChem BioAssay.
